Several values for one entry are separate records, joined by “and”; a condition that tells them apart may be missing. Equal entries are not always repeated.
Tested on: HEK-293T
Experiment: Multiplex assay against HEK293T
Assay type: toxicity, cell-based
Conditions: human
Summary of the method: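 Tubulin, mitochondrial-mass and membrane-permeability phenotypes are per cents of healthy-nucleus cells. Cells were gated by CellPathfinder machine learning into Hoechst high-intensity objects or normal cells, normal cells into healthy, pyknosed or fragmented nuclei, and pyknosed cells into mitotic or apoptotic. Before that, live cells stained at seeding with Hoechst33342, BioTracker Green Microtubule Cytoskeleton Dye, MitoTracker Red and Annexin V Alexa Fluor 680 were imaged on a CQ1 microscope at 37°C and 5% CO2 after compound addition.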

[1] = 12 h, 1 µM, compound concentration 1 uM
[2] = 12 h, 10 µM, compound concentration 10 uM
[3] = 24 h, 1 µM, compound concentration 1 uM
[4] = 24 h, 10 µM, compound concentration 10 uM
[5] = 48 h, 1 µM, compound concentration 1 uM
[6] = 48 h, 10 µM, compound concentration 10 uM

CCn1c(-c2ccncc2)cc2c1CCNC2=O
Population Apoptotic (%) [1]: 15.09% and 7.09% | Population Fragmented Nuclei (%) [1]: 1.92% and 1.82% | Population Hoechst High Intensity Objects (%) [1]: 0.95% and 0% | Population Membrane Permeable-Phenotype (%) [1]: 2.72% and 0% | Population Mitochondria Different-Phenotype (%) [1]: 35.37% and 23.81% | Population Mitotic Cells (%) [1]: 84.91% and 92.91% | Population Normal (%) [1]: 99.05% and 100% | Population Pyknosed Nuclei (%) [1]: 50.96% and 85.45% | Population Tubulin-Different-Phenotype (%) [1]: 7.48% and 14.29% | Total Cell Count [1]: 315 and 165 | Population Apoptotic (%) [2]: 15.05% and 13.74% | Population Fragmented Nuclei (%) [2]: 0.77% and 4.17% | Population Hoechst High Intensity Objects (%) [2]: 0% | Population Membrane Permeable-Phenotype (%) [2]: 0% and 14.29% | Population Mitochondria Different-Phenotype (%) [2]: 31.51% and 14.29% | Population Mitotic Cells (%) [2]: 84.95% and 86.26% | Population Normal (%) [2]: 100% | Population Pyknosed Nuclei (%) [2]: 71.26% and 90.97% | Population Tubulin-Different-Phenotype (%) [2]: 5.48% and 14.29% | Total Cell Count [2]: 261 and 144 | Population Apoptotic (%) [3]: 31.73% and 15.24% | Population Fragmented Nuclei (%) [3]: 2.16% and 2.84% | Population Hoechst High Intensity Objects (%) [3]: 0.27% and 0% | Population Membrane Permeable-Phenotype (%) [3]: 1.16% and 6.25% | Population Mitochondria Different-Phenotype (%) [3]: 23.17% and 18.75% | Population Mitotic Cells (%) [3]: 68.27% and 84.76% | Population Normal (%) [3]: 99.73% and 100% | Population Pyknosed Nuclei (%) [3]: 28.03% and 74.47% | Population Tubulin-Different-Phenotype (%) [3]: 32.43% and 18.75% | Total Cell Count [3]: 372 and 141 | Population Apoptotic (%) [4]: 46.45% and 34.13% | Population Fragmented Nuclei (%) [4]: 1.6% and 3.57% | Population Hoechst High Intensity Objects (%) [4]: 0% | Population Membrane Permeable-Phenotype (%) [4]: 0% | Population Mitochondria Different-Phenotype (%) [4]: 30.77% and 44.44% | Population Mitotic Cells (%) [4]: 53.55% and 65.87% | Population Normal (%) [4]: 100% | Population Pyknosed Nuclei (%) [4]: 62% and 90% | Total Cell Count [4]: 250 and 140 | Population Apoptotic (%) [5]: 33.96% and 24.19% | Population Fragmented Nuclei (%) [5]: 5.74% and 0% | Population Healthy Nuclei (%) [5]: 80.42% and 45.61% | Population Hoechst High Intensity Objects (%) [5]: 0.78% and 0.87% | Population Membrane Permeable-Phenotype (%) [5]: 2.6% and 0% | Population Mitochondria Different-Phenotype (%) [5]: 61.36% and 40.38% | Population Mitotic Cells (%) [5]: 66.04% and 75.81% | Population Normal (%) [5]: 99.22% and 99.13% | Population Apoptotic (%) [6]: 66.43% and 44.74% | Population Fragmented Nuclei (%) [6]: 1.61% and 5.88% | Population Hoechst High Intensity Objects (%) [6]: 0% | Population Membrane Permeable-Phenotype (%) [6]: 0% | Population Mitochondria Different-Phenotype (%) [6]: 82.35% and 78.57% | Population Mitotic Cells (%) [6]: 33.57% and 55.26% | Population Normal (%) [6]: 100% | Population Pyknosed Nuclei (%) [6]: 57.43% and 83.82% | Total Cell Count [6]: 249 and 136

Cc1cnc(-c2cc(N3CCN(C(=O)CCS(C)(=O)=O)CC3)ncc2Cl)c(C)c1
Population Apoptotic (%) [1]: 29% and 42% | Population Fragmented Nuclei (%) [1]: 6% | Population Healthy Nuclei (%) [1]: 76% and 75% | Population Hoechst High Intensity Objects (%) [1]: 4% and 9% | Population Membrane Permeable-Phenotype (%) [1]: 0% | Population Mitochondria Different-Phenotype (%) [1]: 50% and 69% | Population Mitotic Cells (%) [1]: 70% and 57% | Population Normal (%) [1]: 95% and 90% | Population Pyknosed Nuclei (%) [1]: 16% and 17% | Population Tubulin-Different-Phenotype (%) [1]: 33% and 24% | Total Cell Count [1]: 276 and 294 | Population Apoptotic (%) [2]: 42% and 45% | Population Fragmented Nuclei (%) [2]: 7% | Population Healthy Nuclei (%) [2]: 82% and 75% | Population Hoechst High Intensity Objects (%) [2]: 10% and 7% | Population Membrane Permeable-Phenotype (%) [2]: 0% | Population Mitochondria Different-Phenotype (%) [2]: 47% and 70% | Population Mitotic Cells (%) [2]: 57% and 54% | Population Normal (%) [2]: 89% and 92% | Population Pyknosed Nuclei (%) [2]: 10% and 17% | Population Tubulin-Different-Phenotype (%) [2]: 40% and 39% | Total Cell Count [2]: 409 and 288 | Population Apoptotic (%) [3]: 36% and 40% | Population Fragmented Nuclei (%) [3]: 8% and 7% | Population Healthy Nuclei (%) [3]: 78% and 83% | Population Hoechst High Intensity Objects (%) [3]: 2% and 6% | Population Membrane Permeable-Phenotype (%) [3]: 1% and 0% | Population Mitochondria Different-Phenotype (%) [3]: 30% and 36% | Population Mitotic Cells (%) [3]: 63% and 60% | Population Normal (%) [3]: 97% and 93% | Population Pyknosed Nuclei (%) [3]: 12% and 9% | Population Tubulin-Different-Phenotype (%) [3]: 21% and 13% | Total Cell Count [3]: 368 and 413 | Population Apoptotic (%) [4]: 33% and 51% | Population Fragmented Nuclei (%) [4]: 15% and 7% | Population Healthy Nuclei (%) [4]: 76% and 80% | Population Hoechst High Intensity Objects (%) [4]: 5% | Population Membrane Permeable-Phenotype (%) [4]: 0% | Population Mitochondria Different-Phenotype (%) [4]: 29% and 47% | Population Mitotic Cells (%) [4]: 66% and 48% | Population Normal (%) [4]: 94% | Population Pyknosed Nuclei (%) [4]: 8% and 12% | Population Tubulin-Different-Phenotype (%) [4]: 31% and 22% | Total Cell Count [4]: 550 and 392 | Population Apoptotic (%) [5]: 27% and 34% | Population Fragmented Nuclei (%) [5]: 17% and 14% | Population Healthy Nuclei (%) [5]: 76% and 78% | Population Hoechst High Intensity Objects (%) [5]: 1% and 2% | Population Membrane Permeable-Phenotype (%) [5]: 1% and 0% | Population Mitochondria Different-Phenotype (%) [5]: 17% and 22% | Population Mitotic Cells (%) [5]: 72% and 65% | Population Normal (%) [5]: 98% and 97% | Population Pyknosed Nuclei (%) [5]: 6% | Population Tubulin-Different-Phenotype (%) [5]: 10% and 6% | Total Cell Count [5]: 718 and 595 | Population Apoptotic (%) [6]: 25% and 36% | Population Fragmented Nuclei (%) [6]: 14% | Population Healthy Nuclei (%) [6]: 78% and 77% | Population Hoechst High Intensity Objects (%) [6]: 4% and 3% | Population Membrane Permeable-Phenotype (%) [6]: 0% | Population Mitochondria Different-Phenotype (%) [6]: 23% and 32% | Population Mitotic Cells (%) [6]: 74% and 63% | Population Normal (%) [6]: 95% and 96% | Population Pyknosed Nuclei (%) [6]: 7% and 8% | Population Tubulin-Different-Phenotype (%) [6]: 17% and 15% | Total Cell Count [6]: 753 and 576

— ChEMBL document CHEMBL5724801, “EUbOPEN Chemogenomics Library - Multiplex” (2024)
